Test results from PMC5829012 (Biochemistry, 2018).
“Also recorded” adds a separate entry of the source. Where two headings read alike, the source gives them in different places.

What was measured:
[1] = target: T1, Aβ42-fibrinogen interaction (Homo sapiens, UniProt P05067); experiment: AlphaLISA of the Aβ42-fibrinogen interaction; assay type: binding; conditions: triplicate
How it was run: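 Test compound (0.1–100 μM) incubated 30 min at RT with 10 nM biotinylated Aβ42 and 1 nM fibrinogen in 25 mM Tris-HCl pH 7.4, 150 mM NaCl, 0.05% Tween-20, 0.1% BSA. Anti-fibrinogen antibody, 20 μg/ml streptavidin donor and protein A acceptor beads added for 90 min at RT. Triplicate runs; IC50 from sigmoidal dose-response fit with 95% CI.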

Aβ aggregation = conditions: cited from earlier work
[2] = target: T1, Aβ42-fibrinogen interaction; conditions: positive control; cited from earlier work
AD mouse models = conditions: cited from earlier work
[3] = test system: fibrin clot formation from fibrinogen with or without Aβ42 oligomers; experiment: In vitro clotting; assay type: biochemical, human; conditions: compound 20 μM; fibrinogen 1.5 μM; thrombin; 450 nm
How it was run: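 Purified human fibrinogen (1.5 μM) was preincubated with test compound (20 μM) or 0.4% DMSO vehicle, with or without Aβ42 oligomers (3 μM). Oligomers were made from HFIP-monomerized films: sonicated in DMSO, agitated overnight at 4°C, spun at 20,000 x g, and quantified by BCA. Clotting was started with thrombin (0.5 U/mL) and CaCl₂ (5 mM) in 20 mM HEPES pH 7.4, 137 mM NaCl at RT. A450 turbidity was followed over time, in triplicate.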

Aβ42 aggregation = Aβ42 aggregation (Homo sapiens, UniProt P05067); experiment: Aβ42 aggregation kinetics by ThT fluorescence; assay type: biochemical; conditions: Aβ42 12.5 μM; compound 48 μM; 37°C, 26 hrs
Aβ42 aggregation, sequence (P05067 672-713 limits assumed): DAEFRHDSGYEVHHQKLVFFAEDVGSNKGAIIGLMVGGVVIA
How it was run: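 HFIP-monomerized Aβ42 was dissolved in DMSO by sonication, diluted in 20 mM HEPES pH 7.4/140 mM NaCl, spun 10 min at 4°C and kept on ice for ≤30 min. Wells were DMSO-matched; buffer ± compound served as controls. ThT was 33 μM final; plates shaken at 25 rpm, 37°C. Fluorescence (ex 440/em 480 nm) was read hourly. Triplicate.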

Aβ42 = conditions: surface plasmon resonance; cited from earlier work
[4] = test system: Aβ42-induced activation of the FXII-mediated contact system; experiment: Kallikrein activity assay; assay type: biochemical, human; conditions: DXS 0.1 μg/ml
How it was run: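 Aβ42 oligomers (overnight 4°C in HEPES buffer, 1 μM final) ± test compound (40 μM) shaken 30 min at RT in 20 mM HEPES pH 7.4/140 mM NaCl. Human FXII and plasma prekallikrein added (10 nM each), then S-2302 (0.67 mM final). A405 read at RT; rate over 30 min as mU/min. DXS 0.1 µg/ml ± test compound as positive control; triplicate.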

[5] = read-out: AlphaLISA (IC50), known Aβ aggregation inhibitors (Table 1), 10 nM biotinylated Aβ42, 1 nM fibrinogen

T1 sequence (P05067 672-713 limits assumed): as above

Question: Which IC50 [1, 5] does the source give for `O=C1NC(=O)c2cc(Nc3ccccc3)c(Nc3ccccc3)cc21` [4,5-Dianilino Pthalimide (DAPH), 4,5-Dianilino Pthalimide] here?
Answer: 43.2 µM

Question: With `Oc1cccc(Nc2ccc(Nc3cccc(O)c3)nn2)c1` [RS-0406] as the molecule, how does the IC50 [1, 5] read?
Answer: > 100 µM

Question: And the “inhibition of Aβ aggregation and its toxicity” value (Aβ aggregation)?
Answer: strongly inhibit

Question: With `CN(C)CCN(Cc1ccccc1)C(=O)c1cc(-c2ccc(F)cc2)n2nc(C(C)(C)C)cc2n1` [RU-505] as the molecule, how does the “inhibition of the Aβ42-fibrinogen interaction” value [2] read?
Answer: known inhibitor of the Aβ42-fibrinogen interaction

Question: What about the cognitive impairment (AD mouse models) of the same molecule?
Answer: lessened the severity

Question: What about the cortical inflammation (AD mouse models) of the same molecule?
Answer: reduced

Question: What about the “vascular Aβ deposition” value (AD mouse models) of the same molecule?
Answer: reduced

Question: What does the source list for `CN(C)c1cccc(Oc2cnc(Nc3cccc(O)c3)nc2)c1` [SEN1269]?
Answer: IC50 ([1]; RHS analogs of SEN1269 (Table 2), AlphaLISA): 17.8 µM; IC50 [1, 5]: 17.8 µM; turbidity of the normal fibrin clot formed in the absence of Aβ42 [3]: further decreased the turbidity; Aβ42 aggregation (ThT fluorescence) (Aβ42 aggregation): effectively inhibited Aβ42 aggregation; binding to Aβ42 (Aβ42): binds to Aβ42; also recorded: shown to bind Aβ42; inhibition of Aβ aggregation / β-pleated sheet assembly and toxicity (Aβ aggregation): potent Aβ aggregation inhibitor; also recorded: block

Question: For Dextran sulfate, which “kallikrein activity (positive control)” value [4] is on record?
Answer: high kallikrein activity

Question: With Tanshinone as the molecule, how does the IC50 [1, 5] read?
Answer: > 100 µM

Question: And the “inhibition of Aβ aggregation and its toxicity” value (Aβ aggregation)?
Answer: strongly inhibit
